{"source": "ChEMBL document CHEMBL4613249", "about": "“Serendipitous Discovery of Leucine and Methionine Depletion Agents during the Search for Polyamine Transport Inhibitors” (J Med Chem, 2020)", "key": {"[1]": {"target": "Large neutral amino acids transporter small subunit 1 (Homo sapiens) (UniProt Q01650)", "sequence (Q01650 whole entry)": "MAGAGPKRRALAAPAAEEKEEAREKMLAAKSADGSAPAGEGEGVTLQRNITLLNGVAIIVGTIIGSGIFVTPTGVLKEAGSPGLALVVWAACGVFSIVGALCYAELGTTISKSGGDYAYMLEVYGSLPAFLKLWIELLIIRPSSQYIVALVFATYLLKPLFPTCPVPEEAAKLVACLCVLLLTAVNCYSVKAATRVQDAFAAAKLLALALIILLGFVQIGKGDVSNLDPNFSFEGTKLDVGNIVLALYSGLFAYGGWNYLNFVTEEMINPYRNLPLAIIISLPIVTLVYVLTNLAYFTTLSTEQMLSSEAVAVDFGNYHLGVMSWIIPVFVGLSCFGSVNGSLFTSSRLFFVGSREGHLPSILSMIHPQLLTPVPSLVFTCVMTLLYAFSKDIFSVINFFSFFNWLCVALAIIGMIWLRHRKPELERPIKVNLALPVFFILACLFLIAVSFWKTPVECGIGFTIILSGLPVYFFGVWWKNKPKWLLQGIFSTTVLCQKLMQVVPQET", "test": "Induction of LAT1-mediated polyamine efflux in aminoguanidine pretreated human L3.6PL cells assessed as reduction in cell viability up to 15 uM by MTS assay", "type": "cell-based", "details": "TDE = time-dependent effect"}, "CHO-K1": {"tested_on": "CHO-K1", "test": "Cytotoxicity against CHOK1 cells assessed as reduction in cell viability after 48 hrs by MTS assay", "type": "cell-based", "details": "Cricetulus griseus, CHO-K1, 48 h", "procedure,_shortened": "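Cells in RPMI 1640 with 10% FBS, 1% penicillin/streptomycin, 37°C, 5% CO2, with aminoguanidine (1 mM for CHO K1 and CHO-MG, 250 μM for L3.6pl). Plated overnight at 1000 cells/well (CHO lines) or 500 cells/well (L3.6pl). Compound in PBS added, 48 h exposure. Growth read as MTS formazan absorbance at 490 nm. IC50 is the dose giving 50% relative growth versus untreated control. Run twice in triplicate.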"}, "L3.6pl [2]": {"tested_on": "L3.6pl", "test": "Effect on polyamine level in human L3.6PL cells assessed as change in putrescine level at 2 to 7 uM measured after 72 hrs in presence of amine oxidase suppressor aminoguanidine by LCMS analysis", "type": "functional, cell-based", "details": "in the assay text read “by N-dansylation and HPLC analysis” for “by LCMS analysis”", "procedure,_shortened": "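L3.6pl cells, 50,000 cells/mL in 10 mL per Petri dish with 1 mM aminoguanidine, plated overnight. Dosed with compound at 2, 5 or 7 μM from PBS stocks, then 72 h at 37°C. Intracellular polyamines measured by N-dansylation and HPLC, in duplicate, as nmol/mg protein against a parallel untreated control.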"}, "L3.6pl [3]": {"tested_on": "L3.6pl", "test": "Effect on polyamine level in human L3.6PL cells assessed as arginine level per mg protein in supernatant at 5 uM measured after 72 hrs in presence of amine oxidase suppressor aminoguanidine by LCMS analysis (reference value: 22121 +/- 10585 pmol/mg)", "type": "functional"}, "L3.6pl [4]": {"tested_on": "L3.6pl", "test": "Induction of polyamine import in human L3.6PL cells assessed as increase in intracellular Ant-44 uptake by measuring Ant-44 level per protein at 1 measured up to 72 hrs in presence of amine oxidase suppressor aminoguanidine by LCMS analysis (reference value: 2.15 +/- 0.1 nmol/mg)", "type": "functional"}, "[5]": {"target": "Large neutral amino acids transporter small subunit 1 (Homo sapiens) (UniProt Q01650)", "test": "Induction of LAT1-mediated polyamine efflux in aminoguanidine pretreated human L3.6PL cells assessed as reduction in cell viability at 5 uM measured after 72 hrs in presence of spermidine by MTS assay", "type": "cell-based", "procedure,_shortened": "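L3.6pl cells pre-incubated 24 h with 250 μM aminoguanidine. Then given increasing compound plus putrescine, spermidine or spermine, each fixed at 1 or 5 μM, for 72 h at 37°C. Growth by MTS relative to untreated control.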"}, "L3.6pl [6]": {"tested_on": "L3.6pl", "test": "Effect on polyamine level in human L3.6PL cells assessed as methionine level human L3.6PL cells assessed per mg protein in supernatant at 2 uM pretreated with aminoguanidine for 24 hrs followed by compound treatment after 72 hrs by LCMS analysis (reference value: 22834 +/- 1984 pmol/mg)", "type": "functional"}, "L3.6pl [7]": {"tested_on": "L3.6pl", "test": "Effect on polyamine level in human L3.6PL cells assessed as ornithine level per mg protein in supernatant at 5 uM measured after 72 hrs in presence of amine oxidase suppressor aminoguanidine by LCMS analysis (reference value: 10588 +/- 3212 pmol/mg)", "type": "functional"}, "L3.6pl [8]": {"tested_on": "L3.6pl", "test": "Effect on polyamine level in human L3.6PL cells assessed as acetyl spermidine level per mg protein in supernatant at 2 uM measured after 72 hrs in presence of amine oxidase suppressor aminoguanidine by LCMS analysis (reference value: 1936 +/- 1365 pmol/mg)", "type": "functional"}, "[9]": {"target": "Large neutral amino acids transporter small subunit 1 (Homo sapiens) (UniProt Q01650)", "test": "Inhibition of LAT1-mediated [3H]-leucine uptake in human L3.6PL cells at 2 to 7 uM preincubated for 24 hrs at 37 degree C followed by HBBS addition and compound washout and subsequent compound dosing measured after 30 mins by scintillation counter method", "type": "cell-based", "procedure,_shortened": "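L3.6pl cells were preincubated 24 h at 37°C with compound, washed and placed in HBSS. Compound was then added back just before ³H-leucine, followed by a 30 min incubation at 37°C. After cold washes, radioactivity was counted and normalized to μg protein.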"}, "[10]": {"target": "Large neutral amino acids transporter small subunit 1 (Homo sapiens) (UniProt Q01650)", "test": "Induction of LAT1-mediated polyamine efflux in human L3.6PL cells assessed as increase in [3H]leucine efflux at 60 uM measured after 30 mins at 37 degC by scintillation counting method", "type": "cell-based", "procedure,_shortened": "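L3.6pl cells preloaded 5 min at 37°C with 3H-leucine and washed three times with cold HBSS. Compound (60 μM) given alone for 30 min at 37°C. Radioactivity of released 3H-leucine counted in the supernatant. Untreated and 100 μM unlabeled leucine lanes set the efflux range.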"}, "[11]": {"target": "Large neutral amino acids transporter small subunit 1 (Homo sapiens) (UniProt Q01650)", "test": "Inhibition of LAT1-mediated [3H]-leucine uptake in human L3.6PL cells at 2 to 20 uM and 37 degree C measured after 2 mins by scintillation counter method", "type": "cell-based"}, "L3.6pl [12]": {"tested_on": "L3.6pl", "test": "Effect on polyamine level in human L3.6PL cells assessed as decrease in intracellular spermidine level at 7 uM measured after 72 hrs in presence of amine oxidase suppressor aminoguanidine […] relative to control", "type": "functional", "parameters": "scale not given: the % may be the effect or the level left"}, "L3.6pl [13]": {"tested_on": "L3.6pl", "test": "Effect on polyamine level in human L3.6PL cells assessed as acetyl spermidine level per mg protein in supernatant at 5 uM measured after 72 hrs in presence of amine oxidase suppressor aminoguanidine by LCMS analysis (reference value: 1936 +/- 1365 pmol/mg)", "type": "functional"}, "L3.6pl [14]": {"tested_on": "L3.6pl", "test": "Effect on polyamine level in human L3.6PL cells assessed as arginine level per mg protein in supernatant at 2 uM measured after 72 hrs in presence of amine oxidase suppressor aminoguanidine by LCMS analysis (reference value: 22121 +/- 10585 pmol/mg)", "type": "functional"}, "[15]": {"target": "Large neutral amino acids transporter small subunit 1 (Homo sapiens) (UniProt Q01650)", "test": "Inhibition of LAT1-mediated amino acid transport in human L3.6PL cells assessed as reduction in intracellular methionine level by measuring methionine level per mg protein in cell lysate at 5 uM measured after 72 hrs by LCMS analysis (reference value: 167 +/- 67 pmol/mg)", "type": "cell-based", "procedure,_shortened": "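L3.6pl cells (50,000 cells/mL, 10 mL, 1 mM aminoguanidine) were seeded in poly-lysine-treated 9 cm dishes and incubated overnight at 37°C. They were then dosed with compound at 2, 5 or 7 μM from PBS stocks (2, 5, 7 mM) and incubated 72 h. Runs were done in triplicate, with amino acid levels per mg protein.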"}, "L3.6pl [16]": {"tested_on": "L3.6pl", "test": "Effect on polyamine level in human L3.6PL cells assessed as acetyl spermine level per mg protein in supernatant at 5 uM measured after 72 hrs in presence of amine oxidase suppressor aminoguanidine by LCMS analysis (reference value: 77 +/- 43 pmol/mg)", "type": "functional"}, "[17]": {"test": "Selectivity index, ratio of IC50 for cytotoxicity against CHOK1 cells assessed as reduction in cell viability after 48 hrs by MTS assay to IC50 for […] human L3.6PL cells assessed as reduction in cell viability after 48 hrs by MTS assay", "procedure,_shortened": "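The ratio is of 48 h IC50 values from MTS growth assays. CHO K1/CHO-MG cells were plated at 1000 cells/well and L3.6pl at 500 cells/well, drug in PBS was added after overnight incubation, and absorbance was read at 490 nm. IC50 is 50% growth versus untreated control; runs were done twice in triplicate.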"}, "L3.6pl [18]": {"tested_on": "L3.6pl", "test": "Effect on polyamine level in human L3.6PL cells assessed as leucine level per mg protein in supernatant at 2 uM measured after 72 hrs in presence of amine oxidase suppressor aminoguanidine by LCMS analysis (reference value: 18009 +/- 9061 pmol/mg)", "type": "functional"}}, "note": "pIC50: −log10 of the molar value. Active and inactive are the calls of the source. The rule behind the calls is not given here.", "data": [{"molecule": "CC(C)CCN1CCN([C@@H](CNCc2ccccc2)CC2CCCCC2)C[C@@H]1CC(C)C", "values": [{"measurement": "Activity", "setting": "[1]", "result": "Tde"}, {"measurement": "pIC50", "setting": "CHO-K1", "result": 5.10}, {"measurement": "Activity", "setting": "L3.6pl [2]", "result": "inactive"}, {"measurement": "Activity", "setting": "L3.6pl [3]", "result": 43243, "unit": "pmol/mg"}, {"measurement": "Activity", "setting": "L3.6pl [4]", "result": 2.08, "unit": "nmol/mg"}, {"measurement": "Activity", "setting": "[5]", "result": "Active"}, {"measurement": "Activity", "setting": "L3.6pl [6]", "result": 17686, "unit": "pmol/mg"}, {"measurement": "Activity", "setting": "L3.6pl [7]", "result": 15951, "unit": "pmol/mg"}, {"measurement": "Activity", "setting": "L3.6pl [8]", "result": 1649, "unit": "pmol/mg"}, {"measurement": "inhibition", "setting": "[9]", "result": "inactive"}, {"measurement": "Activity", "setting": "[10]", "result": "Active"}, {"measurement": "inhibition", "setting": "[11]", "result": "inactive"}, {"measurement": "Activity", "setting": "L3.6pl [12]", "result": 50, "unit": "%"}, {"measurement": "Activity", "setting": "L3.6pl [13]", "result": 1706, "unit": "pmol/mg"}, {"measurement": "Activity", "setting": "L3.6pl [14]", "result": 18396, "unit": "pmol/mg"}, {"measurement": "Activity", "setting": "[15]", "result": 41, "unit": "pmol/mg"}, {"measurement": "Activity", "setting": "L3.6pl [16]", "result": 36, "unit": "pmol/mg"}, {"measurement": "Ratio IC50", "setting": "[17]", "result": 2}, {"measurement": "Activity", "setting": "L3.6pl [18]", "result": 15055, "unit": "pmol/mg"}]}]}
